Assay outcomes: PubChem, Sanford-Burnham Center for Chemical Genomics
SENP8 block-1 – blocks the human protease SENP8; Q96LD8; purified SENP8, Z-RLRGG-aminoluciferin cleavage, luminescence; 1.2% of 330,000 active; inhibition, % at 10 µM; AID 2540; in the data active = inhibition above about 50%
SENP7 block – SENP7 protease inhibition; Q9BQF6; recombinant SENP7, Z-RLRGG-aminoluciferin luminescence, 40 min; inhibition, % at 5 µM; 1.5% of 330,000 active;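 active = inhibition above about 50% at the single test dose, limit read from the data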
SENP1 inh – inhibitors of human SENP1 SUMO protease catalytic domain; Q9P0U3; recombinant SENP1 catalytic domain, CyPet-SUMO1-YPet FRET cleavage; inhibition, % at 10 µM; 0.21% of 360,000 active; AID 624204;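 active = inhibition at least 30% at 10 µM, raw YFP signal under a set limit, fluorescence ratio 0.5 to 1.5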
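material = recombinant human SENP1 catalytic domain, His6-tagged | quantity = 20 pM enzyme | reagent = 25 nM SUMO1 FRET substrate | compound dosing = 10 µM single point, 0.5% DMSO | timing = 50 min enzyme reaction, room temperature, light-protected | detection = FRET, CFP and YFP emission | control set = no-enzyme low, enzyme-DMSO high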
SENP8 block-2 – blocks human SENP8 cleavage of Nedd8 substrate. recombinant SENP8, Nedd8 substrate fluorescence. inhibition, % at 20 µM. 0.64% of 360,000 active; in the data active = inhibition mostly above about 40%, no sharp cut-off; inactive = mostly below about 27%
SENP6 block – SENP6 protease inhibition. inhibition, % at 10 µM. AID 2599. 1.8% of 330,000 active. Q9GZR1. Recombinant SENP6 catalytic domain, aminoluciferin luminescence;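 active = inhibition above about 50% at the single tested dose, limit read from the data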
Apaf1 inhib – blocks human Apaf-1 apoptosome activity; inhibition, % at 20 µM; 0.71% of 330,000 active; AID 489030; reconstituted apoptosome caspase-3 activity, DEVD-Rh110 fluorescence; O14727; active = inhibition of at least 40% at 20 µM
Target sequence (O14727 whole entry, looked up): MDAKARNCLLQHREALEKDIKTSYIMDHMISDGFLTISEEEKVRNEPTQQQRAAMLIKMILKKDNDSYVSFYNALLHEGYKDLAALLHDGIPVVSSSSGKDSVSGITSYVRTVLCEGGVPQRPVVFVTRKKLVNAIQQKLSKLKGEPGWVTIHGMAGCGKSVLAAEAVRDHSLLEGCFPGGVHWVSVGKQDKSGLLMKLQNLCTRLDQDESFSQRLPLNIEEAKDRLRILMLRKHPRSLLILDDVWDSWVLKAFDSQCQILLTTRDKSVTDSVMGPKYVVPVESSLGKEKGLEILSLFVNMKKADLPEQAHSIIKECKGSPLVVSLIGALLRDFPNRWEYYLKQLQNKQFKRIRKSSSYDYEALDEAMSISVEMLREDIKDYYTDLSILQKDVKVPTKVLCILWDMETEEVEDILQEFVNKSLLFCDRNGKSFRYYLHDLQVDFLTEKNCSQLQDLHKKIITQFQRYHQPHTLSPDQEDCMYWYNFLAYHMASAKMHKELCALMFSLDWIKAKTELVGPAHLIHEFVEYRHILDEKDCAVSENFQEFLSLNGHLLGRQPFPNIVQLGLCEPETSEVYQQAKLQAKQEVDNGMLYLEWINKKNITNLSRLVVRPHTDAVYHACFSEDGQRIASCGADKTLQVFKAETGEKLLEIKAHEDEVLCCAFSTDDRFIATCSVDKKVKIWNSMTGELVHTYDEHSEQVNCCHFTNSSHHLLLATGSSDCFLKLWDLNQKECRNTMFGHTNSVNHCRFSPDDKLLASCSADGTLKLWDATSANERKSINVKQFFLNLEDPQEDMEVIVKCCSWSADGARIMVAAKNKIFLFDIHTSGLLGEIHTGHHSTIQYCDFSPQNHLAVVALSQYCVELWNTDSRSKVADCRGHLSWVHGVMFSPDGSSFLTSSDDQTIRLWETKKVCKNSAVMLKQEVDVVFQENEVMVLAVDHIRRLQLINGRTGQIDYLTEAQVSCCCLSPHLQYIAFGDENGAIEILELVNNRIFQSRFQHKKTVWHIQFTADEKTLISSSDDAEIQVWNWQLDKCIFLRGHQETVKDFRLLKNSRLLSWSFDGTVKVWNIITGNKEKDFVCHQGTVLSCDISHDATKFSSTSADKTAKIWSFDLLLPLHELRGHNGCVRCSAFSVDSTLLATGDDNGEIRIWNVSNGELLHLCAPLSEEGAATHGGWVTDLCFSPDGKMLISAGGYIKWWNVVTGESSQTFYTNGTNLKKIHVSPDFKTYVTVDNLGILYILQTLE
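Assay system: Apoptosome proteins | Medium: pH 7.5 Hepes buffer with CHAPS, BSA, DTT | Also added: Cytochrome c and DEVD-Rh110 substrate | Times: 30 min plus 50 min, RT | Detection: Rhodamine 110 fluorescence at Ex 480/Em 540 nm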
SENP8 conf – confirmation of human SENP8 protease inhibitors; 15% of 1,400 active; shares compounds with SENP8 block-2; inhibition, % at 25 µM; purified SENP8, Nedd8-AMC/pro-Nedd8 cleavage fluorescence, 30 min; in the data active = inhibition mostly above about 39%, no sharp cut-off; inactive = mostly below about 34%
SENP1 inh conf – SENP1 (human) inhibition, single concentration confirmation. inhibition, % at 10 µM. shares compounds with SENP1 inh. 34% of 520 active. recombinant SENP1, CyPet-SUMO1-YPet FRET cleavage; in the data active = inhibition mostly above about 35%, no sharp cut-off; inactive = mostly below about 32%
SENP1 kin conf – SENP1 (human) inhibition, kinetic confirmation | shares compounds with SENP1 inh | recombinant SENP1, CyPet-SUMO1-YPet FRET kinetic cleavage | inhibition, % at 10 µM | 26% of 520 active; in the data active = inhibition mostly above about 32%, no sharp cut-off; inactive = mostly below about 29%
Large screens that a line does not name were inactive (follow-up assays come after a bar, where shown). Compounds with a hit are over-represented: about 2.9% of the library has one in this group of screens.

c1cncc(CNCCN2CCNCC2)c1	none (no result: SENP8 block-1, SENP7 block, SENP6 block, Apaf1 inhib)
CCN1CCN(S(=O)(=O)c2ccc(Cl)nc2)CC1	SENP8 block-2 44 | SENP8 conf inactive
O=c1[nH]c(=S)[nH]c(O)c1N=Nc1cc(S(=O)(=O)Nc2ccc(Cl)cc2)ccc1Cl	SENP8 block-2 41 | SENP8 conf inactive
Cc1cc(/C=C2\C(=O)NC(=O)N(C)C2=O)c(C)n1-c1ccc2c(c1)OCO2	SENP1 inh 35 | SENP1 inh conf inactive | SENP1 kin conf inactive
O=[N+]([O-])c1cc(F)c(N2CCCCC2)cc1Br	SENP8 block-2 40 | SENP8 conf inactive
Cc1cc(C=C2C(=O)NC(=O)NC2=O)c(C)n1-c1ccc2c(c1)OCO2	none
CCOC(=O)[C@]12Cc3ccc4ccccc4c3[C@H]1N(Cc1ccccc1)C(=O)c1ccccc12	none (no result: SENP8 block-1, SENP7 block, SENP6 block, Apaf1 inhib)
CC(=O)c1ccc2c(c1)OCO2	SENP8 block-2 44 | SENP8 conf inactive
C[C@]12C[C@H](O)[C@@H](O)CC1=CCC1C2CC[C@@]2(C)C1CC[C@@H]2O (some centres not stated)	none
O=C(CN1CCCCC1)c1ccc2c(c1)OCO2	none
O=c1ccc2c(O)c3ccoc3cc2o1	SENP8 block-2 48 | SENP8 conf inactive
CN1C2CCC1CC(=NO)C2	SENP8 block-2 48 | SENP8 conf inactive
COc1cccc2c1cc([N+](=O)[O-])c1c(C(=O)O)cc3c(c12)OCO3	SENP8 block-2 42 (no result: SENP8 block-1, SENP7 block, SENP6 block, Apaf1 inhib) | SENP8 conf inactive
Nc1cccc2c1Cc1cc([N+](=O)[O-])ccc1-2	SENP1 inh 73 (no result: SENP8 block-1, SENP7 block, SENP6 block, Apaf1 inhib) | SENP1 inh conf inactive | SENP1 kin conf inactive
O/N=C1\CCC2CN(C3CCCCC3)CC2C1 (configuration not stated)	none
CCN1CCN(C(=O)COc2ccc(S(=O)(=O)N3CCOCC3)cc2Cl)CC1	none
CC(C)CN1Cc2cc(-c3cccc(F)c3)ccc2-n2nncc2C1	none (no result: SENP8 block-1, SENP7 block, SENP6 block, Apaf1 inhib)
O=C1NC(=O)C(CCc2ccncc2)(Cc2ccc3c(c2)OCO3)C(=O)N1CCc1ccccc1 (configuration not stated)	SENP8 block-2 29 | SENP8 conf inactive
CC(=O)O/C(=C1\CC2C3CC=C4CC(OC(C)=O)CCC4(C)C3CCC2(C)C1=O)C(F)(F)F (configuration not stated)	none (no result: SENP8 block-1, SENP7 block, SENP6 block, Apaf1 inhib)
O=C(CCC(=O)N1C[C@H]2C[C@@H](C1)c1cccc(=O)n1C2)NCc1ccccc1	none
O=C(NC(=S)N1CC1)c1ccccc1	none (no result: SENP8 block-1, SENP7 block, SENP6 block, Apaf1 inhib)
CN1CCN(c2cc(N3CCCC3)c([N+](=O)[O-])cc2F)CC1	SENP8 block-2 45 | SENP8 conf inactive
NS(=O)(=O)c1ccc(N=Nc2c(O)[nH]c(=S)[nH]c2=O)cc1	none
O=C(CCC(=O)N1C[C@H]2C[C@@H](C1)c1cccc(=O)n1C2)NCc1cccc(C(F)(F)F)c1	SENP8 block-2 50 | SENP8 conf inactive
